Assay results of several laboratories.
Target: Cytochrome P450 2C19 (CYP2C19, Homo sapiens, UniProt P33261)
Effect on: enzyme activity
Mode: inhibitor

`COc1ccn2c(Nc3ccccc3F)c(-c3ccncn3)nc2c1` has an IC50 of 0.93 µM.
The IC50 of `C[C@H]1CN(c2n[nH]c3nc(N[C@H]4CC[C@H](NS(=O)(=O)CCC(F)(F)F)CC4)ncc23)CCO1` is reported as over 100 µM.
With `CCN(Cc1cnc2nc(N)nc(N)c2n1)c1ccc(C(=O)c2ccccc2)cc1` the IC50 was 0.282 µM (luciferase).
`CCCN(CCC)CCc1cccc2c1CC(=O)N2` has an IC50 of over 1000 µM (fluorescence).
`COc1ccc2[nH]c([S+]([O-])Cc3ncc(C)c(OC)c3C)nc2c1` (stereo not drawn) gave an IC50 of 0.662 µM (human; liver microsomes; 90 min; pH 7.4).
With `COc1ccc2[nH]c([S+]([O-])Cc3ncc(C)c(OC)c3C)nc2c1` (stereo not drawn) the IC50 was 32 µM (fluorescence).
The IC50 of `COC(=O)C1CCN(C(=O)c2ccc(N(Cc3ccccc3)Cc3cnc4nc(N)nc(N)c4n3)cc2)CC1` is reported as 0.195 µM (luciferase).
The IC50 of `CCCCCNC(=N)N/N=C/c1c[nH]c2ccc(OC)cc12` is reported as 1.17 µM (fluorescence).
The IC50 of `CN(Cc1cnc2nc(N)nc(N)c2n1)c1ccc(C(=O)N2CCCCC2)cc1` is reported as 16.2 µM (luciferase).
`COc1ccc2c(Cc3ccccc3F)c3n(c(=O)c2c1OC)CCc1cc2c(cc1-3)OCO2` gave an IC50 of 4.7 µM.
`C#CCN(Cc1cnc2nc(N)nc(N)c2n1)c1ccc(C(=O)N2CCC(C(=O)OC)CC2)cc1` has an IC50 of 9.77 µM (luciferase).
With `CCc1cc(/C(C)=N/OCc2ccc(C3CCCCC3)c(C(F)(F)F)c2)ccc1CN1CC(C(=O)O)C1` the IC50 was over 0.5 µM (human; liver microsomes; 20 min).
